Source: ChEMBL document CHEMBL1833856, “Discovery and kinetic evaluation of 6-substituted 4-benzylthio-1,3,5-triazin-2(1H)-ones as inhibitors of cathepsin B” (Eur J Med Chem, 2011)

Tests used:
Cathepsin B [1] = molecular target: T1, Cathepsin B (Homo sapiens, UniProt P07858); experiment: Inhibition of human recombinant cathepsin B assessed as formation of fluorescent degradation product AMC using Z-Arg-Arg-AMC as substrate at 50 uM by fluorescence microplate assay
[2] = molecular target: Procathepsin L (Homo sapiens) (UniProt P07711); experiment: Inhibition of human recombinant cathepsin L expressed in Escherichia coli assessed as formation of fluorescent degradation product AMC using Z-Phe-Arg-AMC as substrate at 50 uM by fluorescence microplate assay
[3] = molecular target: T2, Pro-cathepsin H (Homo sapiens) (UniProt P09668); experiment: Inhibition of native cathepsin H isolated from human liver assessed as formation of fluorescent degradation product AMC using Arg-AMC as substrate at 50 uM by fluorescence microplate assay
T2 sequence (whole entry): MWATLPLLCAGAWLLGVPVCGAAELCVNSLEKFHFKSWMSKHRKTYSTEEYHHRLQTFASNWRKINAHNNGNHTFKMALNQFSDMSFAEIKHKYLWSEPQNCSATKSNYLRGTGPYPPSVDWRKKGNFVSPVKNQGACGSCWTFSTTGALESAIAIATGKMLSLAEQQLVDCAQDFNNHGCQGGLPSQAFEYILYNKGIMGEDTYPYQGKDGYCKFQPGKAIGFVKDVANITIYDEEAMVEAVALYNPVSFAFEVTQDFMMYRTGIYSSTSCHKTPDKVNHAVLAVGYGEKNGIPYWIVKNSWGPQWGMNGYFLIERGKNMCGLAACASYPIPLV

Cathepsin B [4] = molecular target: T1, Cathepsin B; experiment: Reversible inhibition of human recombinant cathepsin B assessed as formation of fluorescent degradation product AMC using Z-Arg-Arg-AMC as substrate by Michaelis-Menten method
Method in brief: (§1)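 Recombinant human catB (133 pM) preactivated 5 min at 37 °C in 100 mM phosphate pH 6.0, 0.1% PEG 8000, 5 mM DTT, 1.5 mM EDTA, 5% DMSO. Initial hydrolysis rates taken across Z-Arg-Arg-AMC (60, 180, 360 µM, as added) and inhibitor (0–70 µM, as added). AMC read ex 380/em 460 nm at 37 °C. Duplicates, two independent runs. β fitted for ES-complex binding.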

Cathepsin B [5] = molecular target: T1, Cathepsin B; experiment: Inhibition of human recombinant cathepsin B assessed as factor by which the product formation changes when the inhibitor binds to the enzyme-substrate complex using Z-Arg-Arg-AMC as substrate by fluorescence microplate assay; method in brief: as §1
Cathepsin B [6] = molecular target: T1, Cathepsin B; experiment: Mixed-type inhibition of human recombinant cathepsin B assessed as formation of fluorescent degradation product AMC using Z-Arg-Arg-AMC as substrate by Michaelis-Menten method; method in brief: as §1
Cathepsin B [7] = molecular target: T1, Cathepsin B; experiment: Partial mixed-type inhibition of human recombinant cathepsin B assessed as formation of fluorescent degradation product AMC using Z-Arg-Arg-AMC as substrate by Michaelis-Menten method; method in brief: as §1

Sequence of Procathepsin L (Homo sapiens) (P07711 114-333 limits assumed): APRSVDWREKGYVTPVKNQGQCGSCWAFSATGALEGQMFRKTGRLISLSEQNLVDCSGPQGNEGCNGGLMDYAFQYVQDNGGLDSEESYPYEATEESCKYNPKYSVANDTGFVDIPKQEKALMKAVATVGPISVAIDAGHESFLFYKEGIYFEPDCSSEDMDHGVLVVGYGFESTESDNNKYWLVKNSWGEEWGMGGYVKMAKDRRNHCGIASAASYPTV

| Compound | inhibition (Cathepsin B [1]) [%] | inhibition [2] [%] | inhibition [3] [%] | Ki (Cathepsin B [4]) [µM] | fold change (FC) (Cathepsin B [5]) | Ki (Cathepsin B [6]) [µM] | Ki (Cathepsin B [7]) [µM] |
| --- | --- | --- | --- | --- | --- | --- | --- |
| COc1ccc(CNc2nc(Cl)nc(N(C)CCO)n2)cc1 | 0.92 | 9.95 | 7.12 |  |  |  |  |
| O=C(O)CSc1nc(SCc2ccccc2)nc(=O)[nH]1 |  | -2.36 | 6.89 | 560 | 0 | 351 |  |
| Cc1ccc(-c2nc(S)[nH]c(=O)n2)cc1 | 9.02 | 6.37 | 6.58 |  |  |  |  |
| OCCc1ccccc1Nc1nc(Cl)nc(Cl)n1 | -3.38 |  |  |  |  |  |  |
| N#CCSc1nc(SCc2ccccc2)nc(=O)[nH]1 |  | -5.28 | 4.94 | 208 | 0 | 51.6 |  |
| CCc1ccccc1Nc1nc(Cl)nc(Cl)n1 | -3.44 | -1.59 | -2.26 |  |  |  |  |
| O=c1nc(SCc2ccccc2)nc(SCC2CC2)[nH]1 |  | 42 | 10 | 211 | 0 | 28.3 |  |
| COc1nc(Nc2ccccc2C(=O)O)nc(OC)n1 | 6.34 | -3.14 | 2.63 |  |  |  |  |
| C[C@@H](NC(=O)c1ccccc1Nc1nc(Cl)nc(Cl)n1)C(=O)O | -1.7 | -5.15 |  |  |  |  |  |
| COC(=O)c1ccccc1Nc1nc(Cl)nc(Cl)n1 | -0.92 | 8.76 | -4.23 |  |  |  |  |
| COC(=O)c1ccccc1Oc1nc(OC)nc(OC)n1 | -0.33 | -9.64 | -5.34 |  |  |  |  |
| CCCSc1nc(SCc2ccccc2)[nH]c(=O)n1 |  |  |  | 259 |  | 49.4 |  |
| Clc1nc(Cl)nc(Nc2ccccc2Br)n1 | -1.59 | 0.59 | 4.52 |  |  |  |  |
| O=c1nc(SCc2ccccc2)nc(S)[nH]1 | 2.5 | 3.79 | 9.63 |  |  |  |  |
| O=c1nc(-c2cccc([N+](=O)[O-])c2)nc(S)[nH]1 | 4.71 | 7.7 | 7.97 |  |  |  |  |
| CCSc1nc(SCc2ccccc2)nc(=O)[nH]1 |  |  | -4.06 | 221 | 0 | 97.1 |  |

| Compound | inhibition (Cathepsin B [1]) [%] | inhibition [2] [%] | inhibition [3] [%] | Ki (Cathepsin B [4]) [µM] | fold change (FC) (Cathepsin B [5]) | Ki (Cathepsin B [6]) [µM] | Ki (Cathepsin B [7]) [µM] |
| --- | --- | --- | --- | --- | --- | --- | --- |
| COc1ccc(CCNc2nc(Cl)nc(Cl)n2)cc1OC | -9.7 | -0.33 | -2.17 |  |  |  |  |
| CCCCSc1nc(SCc2ccccc2)nc(=O)[nH]1 |  | 9.33 | -1.81 | 70.6 | 0 | 14.8 |  |
| CC(C)(C)c1ccccc1Nc1nc(Cl)nc(Cl)n1 | -7.27 | 4.36 | -4.16 |  |  |  |  |
| OCCc1ccccc1Nc1nc(Cl)nc(N2CCOCC2)n1 | -4.76 |  | -8.72 |  |  |  |  |
| O=c1nc(-c2ccccc2)nc(S)[nH]1 | -3.22 | -1.89 | 4.86 |  |  |  |  |
| COc1nc(N[C@H](CCC(=O)O)C(=O)O)nc(OC)n1 | -5.48 |  | 0.34 |  |  |  |  |
| COc1ccc(CNc2nc(Cl)nc(Cl)n2)cc1 | 3.99 | 0.48 | 6.37 |  |  |  |  |
| O=c1nc(SCc2ccccc2)nc(SCC2CCCCC2)[nH]1 |  | 76.2 | 10.2 | 11.9 | 0.12 |  | 3.3 |
| COc1nc(OC)nc(Sc2ccccc2C(=O)N[C@@H](C)C(=O)OCc2ccccc2)n1 | 3.18 | -4.25 | 1.34 |  |  |  |  |
| CC(C)OC(=O)[C@H](C)NC(=O)c1ccc(Nc2nc(Cl)nc(Cl)n2)cc1 | 1.68 | -6.12 | 3.02 |  |  |  |  |
| O=c1nc(SCc2ccccc2)nc(SCC2CCC2)[nH]1 |  | 37.4 | 1.57 | 34.1 | 0 | 10.1 |  |
| O=c1nc(SCc2ccccc2)nc(SCC2CCCC2)[nH]1 |  | 9.96 | 10.6 | 23 | 0 | 8.95 |  |
| COc1nc(OC)nc(Sc2ccccc2C(=O)O)n1 | 2.35 | 15.8 |  |  |  |  |  |
| CN(CCO)c1nc(Cl)nc(Nc2ccccc2CCO)n1 | -3.56 | 11.6 | 0.61 |  |  |  |  |
| CCCSc1nc(SCc2ccccc2)nc(=O)[nH]1 |  | -8.66 | -4.82 |  | 0 |  |  |
| O=C(O)c1ccccc1Sc1nc(Cl)nc(Cl)n1 | 2.3 |  | -1.7 |  |  |  |  |

Now from value to compound:

| inhibition (Cathepsin B [1]) [%] | inhibition [2] [%] | inhibition [3] [%] | Ki (Cathepsin B [4]) [µM] | fold change (FC) (Cathepsin B [5]) | Ki (Cathepsin B [6]) [µM] | Ki (Cathepsin B [7]) [µM] | Compound |
| --- | --- | --- | --- | --- | --- | --- | --- |
|  | 7.68 | 4.18 | 10.2 | 0.22 |  | 7.4 | O=c1nc(SCc2ccccc2)nc(SCc2cccc(F)c2)[nH]1 |
| 79.6 | 61.3 | 1.06 | 15.6 | 0.22 |  | 4.4 | COc1ccccc1CSc1nc(SCc2ccccc2)nc(=O)[nH]1 |
|  | 44.9 | 1.55 | 24.3 | 0.07 |  | 10.8 | N#Cc1ccc(CSc2nc(SCc3ccccc3)nc(=O)[nH]2)cc1 |
|  |  |  | 23 | 0.07 |  | 9.7 | N#Cc1ccc(CSc2nc(SCc3ccccc3)nc(=O)[nH]2)c(F)c1 |
|  |  |  | 11.9 | 0.24 |  | 6 | O=c1nc(SCc2ccccc2)nc(SCc2ccccc2[N+](=O)[O-])[nH]1 |
|  |  |  | 11.1 | 0.2 |  | 10.3 | COc1ccc(CSc2nc(SCc3ccccc3)nc(=O)[nH]2)cc1 |
|  | 81.2 | 3.92 | 11.3 | 0.15 |  | 3.3 | O=c1nc(SCc2ccccc2)nc(SCc2cccc([N+](=O)[O-])c2)[nH]1 |
|  | 85.2 | 6.91 | 4.4 | 0.25 |  | 2.5 | O=c1nc(SCc2ccccc2)nc(SCc2ccc(Cl)cc2)[nH]1 |
|  |  |  | 13 | 0.42 |  | 21.9 | COc1cccc(CSc2nc(SCc3ccccc3)nc(=O)[nH]2)c1 |
|  |  |  | 9.5 | 0.36 |  | 9 | O=c1nc(SCc2ccccc2)nc(SCc2ccccc2F)[nH]1 |
|  |  |  | 7.2 | 0.23 |  | 3.6 | O=c1nc(SCc2ccccc2)nc(SCc2ccccc2Cl)[nH]1 |
|  |  |  | 40.7 | 0.04 |  | 10.5 | N#Cc1ccccc1CSc1nc(SCc2ccccc2)nc(=O)[nH]1 |
|  |  |  | 46.7 | 0.02 |  | 9.1 | N#Cc1cccc(CSc2nc(SCc3ccccc3)nc(=O)[nH]2)c1 |
|  |  |  | 10 | 0.17 |  | 4 | O=c1nc(SCc2ccccc2)nc(SCc2ccc([N+](=O)[O-])cc2)[nH]1 |
|  |  |  | 5.4 | 0.28 |  | 4.5 | O=c1nc(SCc2ccccc2)nc(SCc2cccc(Cl)c2)[nH]1 |
|  |  |  | 16.6 | 0.33 |  | 13.8 | O=c1nc(SCc2ccccc2)nc(SCc2ccc(F)cc2)[nH]1 |
